Reference: ChEMBL document CHEMBL4842360, “Discovery of a Bicyclic Peptidyl Pan-Ras Inhibitor” (J Med Chem, 2021)

Key:
GTPase KRas = GTPase KRas (Homo sapiens, UniProt P01116, G12V); experiment: Inhibition of His6-tagged KRas G12V mutant (unknown origin) expressed in Escherichia coli BL21(DE3) cells assessed as reduction in Ras/GST-fused Raf RBD interaction incubated for 1 hr by HTRF assay
NCI-H358 [1] = experiment: Antiproliferative activity against human NCI-H358 cells incubated for 96 hrs by MTT assay; assay type: functional, cell-based
Outline: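 H358 cells at 5,000/well, grown overnight, treated with serially diluted peptide (0–40 μM) in 10% FBS medium for 96 h at 37 °C. MTT added for 4 h, formazan solubilized overnight in SDS-HCl, absorbance read at 570 nm.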

NCI-H358 [2] = experiment: Antiproliferative activity against human NCI-H358 cells incubated for 96 hrs by Celltiter-Glo assay; assay type: functional, cell-based; details: Homo sapiens, NCI-H358, 96 h; read-out: EC50
[3] = Homo sapiens, NCI-H358, 96 h, read-out: EC50

Chain of GTPase KRas (P01116 whole entry G12V, the tested form may be a part): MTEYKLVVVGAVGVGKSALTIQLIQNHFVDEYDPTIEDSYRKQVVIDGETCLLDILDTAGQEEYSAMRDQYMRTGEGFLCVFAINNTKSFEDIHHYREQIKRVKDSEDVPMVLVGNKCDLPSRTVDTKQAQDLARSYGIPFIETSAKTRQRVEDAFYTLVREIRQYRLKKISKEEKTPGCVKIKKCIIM

Row | IC50 (GTPase KRas; read-out: IC50) [µM] | EC50 (NCI-H358 [2]) [µM] | Structure (SMILES) | other results
1 | 0.5 | 4.4 | C[C@@H]1NC(=O)[C@@H](Cc2ccccc2)NC(=O)[C@@H]2CCCCNC(=O)c3cc(cc(c3)C(=O)N[C@H](Cc3ccc4ccccc4c3)C(=O)N[C@@H](CO)C(=O)N[C@@H](CC(N)=O)C(=O)N[C@H](Cc3ccc4ccccc4c3)C(=O)N[C@@H](c3ccccc3)C(=O)N2)C(=O)NC[C@@H](C(=O)N[C@@H](CC(N)=O)C(=O)N[C@H](CCCNC(=N)N)C(=O)N[C@@H](Cc2ccc(F)c(F)c2)C(=O)N[C@H](C)C(N)=O)NC(=O)[C@H](CCCNC(=N)N)NC(=O)[C@@H](CCCNC(=N)N)NC1=O | 
2 | 0.7 | 6 | C[C@@H]1NC(=O)[C@@H](Cc2ccccc2)NC(=O)[C@@H]2CCCCNC(=O)c3cc(cc(c3)C(=O)N[C@H](Cc3ccc4ccccc4c3)C(=O)N[C@@H](CO)C(=O)N[C@@H](CC(N)=O)C(=O)N[C@H](Cc3ccc4ccccc4c3)C(=O)N[C@@H](c3ccccc3)C(=O)N2)C(=O)NC[C@@H](C(=O)N[C@@H](CCN)CC(=O)N[C@H](CCCNC(=N)N)C(=O)N[C@@H](Cc2ccc(F)cc2)C(=O)N[C@H](C)C(N)=O)NC(=O)[C@H](CCCNC(=N)N)NC(=O)[C@@H](CCCNC(=N)N)NC1=O | 
3 | 0.89 | 7.2 | C[C@@H]1NC(=O)[C@@H](Cc2ccccc2)NC(=O)[C@@H]2CCCCNC(=O)c3cc(cc(c3)C(=O)N[C@H](Cc3ccc4ccccc4c3)C(=O)N[C@@H](CO)C(=O)N[C@@H](CC(N)=O)C(=O)N[C@H](Cc3ccc4ccccc4c3)C(=O)N[C@@H](c3ccccc3)C(=O)N2)C(=O)NC[C@@H](C(=O)N[C@@H](CCN)CC(=O)N[C@H](CCCNC(=N)N)C(=O)N[C@@H](Cc2ccc(F)cc2)C(=O)N[C@H](C)C(=O)N[C@@H](CCCCN)C(N)=O)NC(=O)[C@H](CCCNC(=N)N)NC(=O)[C@@H](CCCNC(=N)N)NC1=O | 
4 | 0.51 | 3.2 | C[C@@H]1NC(=O)[C@@H](Cc2ccccc2)NC(=O)[C@@H]2CCCCNC(=O)c3cc(cc(c3)C(=O)N[C@H](Cc3ccc4ccccc4c3)C(=O)N[C@@H](CO)C(=O)N[C@@H](CC(N)=O)C(=O)N[C@H](Cc3ccc4ccccc4c3)C(=O)N[C@@H](c3ccccc3)C(=O)N2)C(=O)NC[C@@H](C(=O)N[C@@H](CCN)CC(=O)N[C@H](CCCNC(=N)N)C(=O)N[C@@H](Cc2ccccc2)C(=O)N[C@H](C)C(N)=O)NC(=O)[C@H](CCCNC(=N)N)NC(=O)[C@@H](CCCNC(=N)N)NC1=O | 

Continued, compound first:

Row | Structure (SMILES) | IC50 (GTPase KRas; read-out: IC50) [µM] | EC50 (NCI-H358 [2]) [µM] | other results
5 | C[C@@H]1NC(=O)[C@@H](Cc2ccccc2)NC(=O)[C@@H]2CCCCNC(=O)c3cc(cc(c3)C(=O)N[C@H](Cc3ccc4ccccc4c3)C(=O)N[C@@H](CO)C(=O)N[C@@H](CCC(N)=O)C(=O)N[C@H](Cc3ccc4ccccc4c3)C(=O)N[C@@H](c3ccccc3)C(=O)N2)C(=O)NC[C@@H](C(=O)N2CCC[C@@H]2C(=O)N[C@H](CCCNC(=N)N)C(=O)N[C@H](Cc2ccc3ccccc3c2)C(=O)N[C@@H](CCC(=O)O)C(N)=O)NC(=O)[C@H](CCCNC(=N)N)NC(=O)[C@@H](CCCNC(=N)N)NC1=O |  |  | IC50 (GTPase KRas): Not Active
6 | C[C@H](NC(=O)[C@@H]1CNC(=O)c2cc3cc(c2)C(=O)N[C@H](Cc2ccc4ccccc4c2)C(=O)N[C@@H](CO)C(=O)N[C@@H](CCC(N)=O)C(=O)N[C@H](Cc2ccc4ccccc4c2)C(=O)N[C@@H](c2ccccc2)C(=O)N[C@@H](CCCCNC3=O)C(=O)N[C@H](Cc2ccccc2)C(=O)N[C@@H](C)C(=O)N[C@H](CCCNC(=N)N)C(=O)N[C@@H](CCCNC(=N)N)C(=O)N1)C(=O)N[C@H](CCCNC(=N)N)C(=O)N[C@H](Cc1ccccc1)C(=O)N[C@@H](Cc1ccc(F)cc1)C(N)=O |  |  | EC50 (NCI-H358 [1]; [3]): 19 µM
7 | C[C@@H]1NC(=O)[C@@H](Cc2ccccc2)NC(=O)[C@@H]2CCCCNC(=O)c3cc(cc(c3)C(=O)N[C@H](Cc3ccc4ccccc4c3)C(=O)N[C@@H](CO)C(=O)N[C@@H](CCC(N)=O)C(=O)N[C@H](Cc3ccc4ccccc4c3)C(=O)N[C@@H](c3ccccc3)C(=O)N2)C(=O)NC[C@@H](C(=O)N[C@@H](CCN)CC(=O)N[C@H](CC(N)=O)C(=O)N[C@H](Cc2ccc(O)cc2)C(=O)N[C@@H](C(N)=O)[C@H](C)O)NC(=O)[C@H](CCCNC(=N)N)NC(=O)[C@@H](CCCNC(=N)N)NC1=O |  |  | EC50 (NCI-H358 [1]; nci-h358): Not Active
8 | CC(C)[C@@H](NC(=O)[C@H](CO)NC(=O)[C@H](CC(=O)O)NC(=O)[C@@H](Cc1ccc(O)cc1)NC(=O)[C@@H]1CNC(=O)c2cc3cc(c2)C(=O)N[C@H](Cc2ccc4ccccc4c2)C(=O)N[C@@H](CO)C(=O)N[C@@H](CCC(N)=O)C(=O)N[C@H](Cc2ccc4ccccc4c2)C(=O)N[C@@H](c2ccccc2)C(=O)N[C@@H](CCCCNC3=O)C(=O)N[C@H](Cc2ccccc2)C(=O)N[C@@H](C)C(=O)N[C@H](CCCNC(=N)N)C(=O)N[C@@H](CCCNC(=N)N)C(=O)N1)C(=O)N[C@@H](CCCCN)C(N)=O |  |  | IC50 (GTPase KRas): Not Active
9 | CC(C)[C@@H](NC(=O)C[C@@H](CC(N)=O)NC(=O)[C@@H]1CNC(=O)c2cc3cc(c2)C(=O)N[C@H](Cc2ccc4ccccc4c2)C(=O)N[C@@H](CO)C(=O)N[C@@H](CCC(N)=O)C(=O)N[C@H](Cc2ccc4ccccc4c2)C(=O)N[C@@H](c2ccccc2)C(=O)N[C@@H](CCCCNC3=O)C(=O)N[C@H](Cc2ccccc2)C(=O)N[C@@H](C)C(=O)N[C@H](CCCNC(=N)N)C(=O)N[C@@H](CCCNC(=N)N)C(=O)N1)C(=O)N[C@H](C)CC(=O)N[C@H](Cc1c[nH]c2ccccc12)C(=O)NCCC(N)=O |  |  | IC50 (GTPase KRas): Not Active
10 | C[C@@H]1NC(=O)[C@@H](Cc2ccccc2)NC(=O)[C@@H]2CCCCNC(=O)c3cc(cc(c3)C(=O)N[C@H](Cc3ccc4ccccc4c3)C(=O)N[C@@H](CO)C(=O)N[C@@H](CC(N)=O)C(=O)N[C@H](Cc3ccc4ccccc4c3)C(=O)N[C@@H](c3ccccc3)C(=O)N2)C(=O)NC[C@@H](C(=O)N[C@@H](CC(N)=O)C(=O)N[C@H](CCCNC(=N)N)C(=O)N[C@@H](Cc2ccccc2)C(=O)N[C@H](C)C(N)=O)NC(=O)[C@H](CCCNC(=N)N)NC(=O)[C@@H](CCCNC(=N)N)NC1=O | 0.28 | 8.4 | 
11 | CC(C)[C@@H](NC(=O)C[C@H](CCN)NC(=O)[C@@H]1CNC(=O)c2cc3cc(c2)C(=O)N[C@H](Cc2ccc4ccccc4c2)C(=O)N[C@@H](CO)C(=O)N[C@@H](CCC(N)=O)C(=O)N[C@H](Cc2ccc4ccccc4c2)C(=O)N[C@@H](c2ccccc2)C(=O)N[C@@H](CCCCNC3=O)C(=O)N[C@H](Cc2ccccc2)C(=O)N[C@@H](C)C(=O)N[C@H](CCCNC(=N)N)C(=O)N[C@@H](CCCNC(=N)N)C(=O)N1)C(=O)N[C@H](C)CC(=O)N[C@H](Cc1c[nH]c2ccccc12)C(=O)NCCC(N)=O |  |  | EC50 (NCI-H358 [1]; nci-h358): Not Active
12 | C[C@@H]1NC(=O)[C@@H](Cc2ccccc2)NC(=O)[C@@H]2CCCCNC(=O)c3cc(cc(c3)C(=O)N[C@H](Cc3ccc4ccccc4c3)C(=O)N[C@@H](CO)C(=O)N[C@@H](CC(N)=O)C(=O)N[C@H](Cc3ccc4ccccc4c3)C(=O)N[C@@H](c3ccccc3)C(=O)N2)C(=O)NC[C@@H](C(=O)N[C@@H](CC(N)=O)C(=O)N[C@H](CCCNC(=N)N)C(=O)N[C@@H](Cc2cccnc2)C(=O)N[C@H](C)C(N)=O)NC(=O)[C@H](CCCNC(=N)N)NC(=O)[C@@H](CCCNC(=N)N)NC1=O | 0.41 | 6.6 | 
13 | CCCC[C@H](NC(=O)CNC(=O)C[C@H](CCC)NC(=O)[C@@H]1CNC(=O)c2cc3cc(c2)C(=O)N[C@H](Cc2ccc4ccccc4c2)C(=O)N[C@@H](CO)C(=O)N[C@@H](CCC(N)=O)C(=O)N[C@H](Cc2ccc4ccccc4c2)C(=O)N[C@@H](c2ccccc2)C(=O)N[C@@H](CCCCNC3=O)C(=O)N[C@H](Cc2ccccc2)C(=O)N[C@@H](C)C(=O)N[C@H](CCCNC(=N)N)C(=O)N[C@@H](CCCNC(=N)N)C(=O)N1)C(=O)N[C@H](CCCNC(=N)N)C(N)=O |  |  | EC50 (NCI-H358 [1]; [3]): 24 µM
14 | C[C@@H]1NC(=O)[C@@H](Cc2ccccc2)NC(=O)[C@@H]2CCCCNC(=O)c3cc(cc(c3)C(=O)N[C@H](Cc3ccc4ccccc4c3)C(=O)N[C@@H](CO)C(=O)N[C@@H](CCC(N)=O)C(=O)N[C@H](Cc3ccc4ccccc4c3)C(=O)N[C@@H](c3ccccc3)C(=O)N2)C(=O)NC[C@@H](C(=O)N[C@@H](CCC(=O)O)C(=O)N[C@@H](Cc2cnc[nH]2)C(=O)N2CCC[C@@H]2C(=O)N[C@H](Cc2ccc(O)cc2)C(=O)N[C@@H](CCCCN)C(N)=O)NC(=O)[C@H](CCCNC(=N)N)NC(=O)[C@@H](CCCNC(=N)N)NC1=O |  |  | EC50 (NCI-H358 [1]; nci-h358): Not Active
15 | C[C@@H]1NC(=O)[C@@H](Cc2ccccc2)NC(=O)[C@@H]2CCCCNC(=O)c3cc(cc(c3)C(=O)N[C@H](Cc3ccc4ccccc4c3)C(=O)N[C@@H](CO)C(=O)N[C@@H](CCC(N)=O)C(=O)N[C@H](Cc3ccc4ccccc4c3)C(=O)N[C@@H](c3ccccc3)C(=O)N2)C(=O)NC[C@@H](C(=O)N[C@@H](CCN)CC(=O)N[C@H](CCCNC(=N)N)C(=O)N[C@@H](Cc2ccc(F)cc2)C(=O)N[C@H](C)C(=O)N[C@@H](CCCCN)C(N)=O)NC(=O)[C@H](CCCNC(=N)N)NC(=O)[C@@H](CCCNC(=N)N)NC1=O |  |  | EC50 (NCI-H358 [1]; [3]): 17 µM
16 | C[C@@H]1NC(=O)[C@@H](Cc2ccccc2)NC(=O)[C@@H]2CCCCNC(=O)c3cc(cc(c3)C(=O)N[C@H](Cc3ccc4ccccc4c3)C(=O)N[C@@H](CO)C(=O)N[C@@H](CCC(N)=O)C(=O)N[C@H](Cc3ccc4ccccc4c3)C(=O)N[C@@H](c3ccccc3)C(=O)N2)C(=O)NC[C@@H](C(=O)N[C@H](CCCCN)C(=O)N[C@@H](Cc2c[nH]cn2)C(=O)N[C@H](Cc2ccc(O)cc2)C(=O)N[C@H](CCC(=O)O)C(N)=O)NC(=O)[C@H](CCCNC(=N)N)NC(=O)[C@@H](CCCNC(=N)N)NC1=O |  |  | IC50 (GTPase KRas): Not Active
17 | C[C@@H]1NC(=O)[C@@H](Cc2ccccc2)NC(=O)[C@@H]2CCCCNC(=O)c3cc(cc(c3)C(=O)N[C@H](Cc3ccc4ccccc4c3)C(=O)N[C@@H](CO)C(=O)N[C@@H](CC(N)=O)C(=O)N[C@H](Cc3ccc4ccccc4c3)C(=O)N[C@@H](c3ccccc3)C(=O)N2)C(=O)NC[C@@H](C(=O)N[C@@H](CCC(N)=O)C(=O)N[C@H](CCCNC(=N)N)C(=O)N[C@@H](Cc2ccccc2)C(=O)N[C@H](C)C(N)=O)NC(=O)[C@H](CCCNC(=N)N)NC(=O)[C@@H](CCCNC(=N)N)NC1=O | 0.23 | 7.5 | 
